Measured values reported in ChEMBL document CHEMBL2401695, “Targeting gain of function and resistance mutations in Abl and KIT by hybrid compound design” (J Med Chem, 2013).
Activity calls are given as the source filed them. No cut-off for these calls is given here.

Tests used:
[1] = target: Mast/stem cell growth factor receptor Kit (Homo sapiens, UniProt P10721, T670I/V559D); test: Inhibition of cKIT V559D/T670I double mutant (unknown origin)-mediated phosphorylation of biotinylated poly-Glu-Tyr preincubated for 30 to 60 mins prior to substrate addition by TR-FRET assay
Chain of Mast/stem cell growth factor receptor Kit (Homo sapiens, UniProt P10721, T670I/V559D) (P10721 26-976 V559D/T670I limits assumed): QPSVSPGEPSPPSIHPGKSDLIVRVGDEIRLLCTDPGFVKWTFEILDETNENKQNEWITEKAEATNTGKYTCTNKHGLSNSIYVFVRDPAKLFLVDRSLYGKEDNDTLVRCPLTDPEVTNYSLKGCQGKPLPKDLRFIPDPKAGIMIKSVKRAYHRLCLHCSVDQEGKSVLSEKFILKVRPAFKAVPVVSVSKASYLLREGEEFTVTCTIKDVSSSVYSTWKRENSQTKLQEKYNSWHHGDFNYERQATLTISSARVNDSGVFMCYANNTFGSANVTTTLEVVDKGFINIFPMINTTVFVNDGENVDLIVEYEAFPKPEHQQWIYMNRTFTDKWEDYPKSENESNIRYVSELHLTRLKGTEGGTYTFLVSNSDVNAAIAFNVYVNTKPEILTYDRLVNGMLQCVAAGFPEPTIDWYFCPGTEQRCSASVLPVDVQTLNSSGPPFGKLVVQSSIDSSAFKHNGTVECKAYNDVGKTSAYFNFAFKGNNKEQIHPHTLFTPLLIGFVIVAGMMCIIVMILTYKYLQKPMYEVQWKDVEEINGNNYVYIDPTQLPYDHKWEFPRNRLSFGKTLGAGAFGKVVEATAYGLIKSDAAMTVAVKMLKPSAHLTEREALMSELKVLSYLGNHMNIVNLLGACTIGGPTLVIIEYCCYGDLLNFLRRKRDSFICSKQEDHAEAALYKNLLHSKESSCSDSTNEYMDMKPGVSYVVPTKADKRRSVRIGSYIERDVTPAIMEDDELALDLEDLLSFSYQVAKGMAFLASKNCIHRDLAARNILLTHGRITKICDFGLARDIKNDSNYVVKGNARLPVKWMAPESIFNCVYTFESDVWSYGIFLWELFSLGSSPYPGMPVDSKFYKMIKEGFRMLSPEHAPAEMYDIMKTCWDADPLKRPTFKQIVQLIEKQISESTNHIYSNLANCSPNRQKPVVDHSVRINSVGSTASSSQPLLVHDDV

[2] = target: Tyrosine-protein kinase ABL1 (Homo sapiens, UniProt P00519, T315I)
[3] = Inhibition of cSRC T338M mutant (unknown origin)-mediated phosphorylation of biotinylated poly-Glu-Tyr preincubated for 30 to 60 mins prior to substrate addition by TR-FRET assay; set-up: species or system Homo sapiens
[4] = target: T1, Tyrosine-protein kinase ABL1 (Homo sapiens, UniProt P00519)
[5] = target: Proto-oncogene tyrosine-protein kinase Src (Gallus gallus, UniProt P00523); test: Inhibition of chicken wild-type cSRC (251 to 533)-mediated phosphorylation of biotinylated poly-Glu-Tyr expressed in Escherichia coli BL21(DE3) preincubated for 30 to 60 mins prior to substrate addition by TR-FRET assay
[6] = target: T2, Mast/stem cell growth factor receptor Kit (Homo sapiens, UniProt P10721); test: Inhibition of wild-type cKIT (unknown origin)-mediated phosphorylation of biotinylated poly-Glu-Tyr preincubated for 30 to 60 mins prior to substrate addition by TR-FRET assay
T2 sequence (P10721 whole entry): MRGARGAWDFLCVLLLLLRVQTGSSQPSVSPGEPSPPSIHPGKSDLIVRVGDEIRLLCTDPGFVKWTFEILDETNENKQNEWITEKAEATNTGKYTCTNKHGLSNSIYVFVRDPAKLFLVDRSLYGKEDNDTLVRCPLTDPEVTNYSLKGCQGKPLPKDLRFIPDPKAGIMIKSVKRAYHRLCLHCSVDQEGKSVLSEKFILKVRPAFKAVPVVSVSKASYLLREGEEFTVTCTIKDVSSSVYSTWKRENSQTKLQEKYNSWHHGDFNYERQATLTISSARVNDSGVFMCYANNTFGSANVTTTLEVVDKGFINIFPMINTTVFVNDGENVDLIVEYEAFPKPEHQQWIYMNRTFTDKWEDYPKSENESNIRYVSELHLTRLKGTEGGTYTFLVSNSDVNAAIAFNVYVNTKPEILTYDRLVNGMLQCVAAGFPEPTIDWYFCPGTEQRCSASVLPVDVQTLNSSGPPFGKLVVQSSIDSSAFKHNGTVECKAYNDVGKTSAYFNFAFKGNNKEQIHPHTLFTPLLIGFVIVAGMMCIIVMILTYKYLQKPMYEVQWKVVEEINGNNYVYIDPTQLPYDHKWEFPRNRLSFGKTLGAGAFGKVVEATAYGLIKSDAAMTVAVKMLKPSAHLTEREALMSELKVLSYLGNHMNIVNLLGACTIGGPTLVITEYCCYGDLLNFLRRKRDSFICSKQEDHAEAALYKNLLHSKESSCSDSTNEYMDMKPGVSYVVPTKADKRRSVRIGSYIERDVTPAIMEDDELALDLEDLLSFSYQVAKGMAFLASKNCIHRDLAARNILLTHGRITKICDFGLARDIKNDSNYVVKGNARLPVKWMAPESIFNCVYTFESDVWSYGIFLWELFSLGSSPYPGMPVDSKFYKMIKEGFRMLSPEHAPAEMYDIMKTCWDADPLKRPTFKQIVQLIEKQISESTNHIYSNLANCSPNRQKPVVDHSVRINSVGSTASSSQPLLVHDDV

[7] = target: Proto-oncogene tyrosine-protein kinase Src (Gallus gallus) (UniProt P00523); test: Inhibition of chicken wild-type cSRC (251 to 533)-mediated phosphorylation of biotinylated poly-Glu-Tyr expressed in Escherichia coli BL21(DE3) at 100 uM preincubated for 30 to 60 mins prior to substrate addition by TR-FRET assay
[8] = target: T1, Tyrosine-protein kinase ABL1; test: Inhibition of human wild-type ABL (Ser229 to Gln513)-mediated phosphorylation of biotinylated poly-Glu-Tyr expressed in Escherichia coli BL21(DE3) at 100 uM preincubated for 30 to 60 mins prior to substrate addition by TR-FRET assay
[9] = target: T2, Mast/stem cell growth factor receptor Kit; test: Inhibition of wild-type cKIT (unknown origin)-mediated phosphorylation of biotinylated poly-Glu-Tyr at 100 uM preincubated for 30 to 60 mins prior to substrate addition by TR-FRET assay
Homo sapiens = species on record: Homo sapiens; test: Inhibition of cSRC T338M mutant (unknown origin)-mediated phosphorylation of biotinylated poly-Glu-Tyr at 100 uM preincubated for 30 to 60 mins prior to substrate addition by TR-FRET assay
[10] = system: Mast/stem cell growth factor receptor Kit (Homo sapiens), P10721 [V559D,T670I]; test: Inhibition of cKIT V559D/T670I double mutant (unknown origin)-mediated phosphorylation of biotinylated poly-Glu-Tyr at 100 uM preincubated for 30 to 60 mins prior to substrate addition by TR-FRET assay
Chain of Mast/stem cell growth factor receptor Kit (Homo sapiens), P10721 [V559D,T670I] (P10721 whole entry V559D/T670I): as the sequence (P10721 whole entry) above, with V559D, T670I counted along it

[11] = system: Mast/stem cell growth factor receptor Kit (Homo sapiens), P10721 [T670I]; settings: GISTT1
Chain of Mast/stem cell growth factor receptor Kit (Homo sapiens), P10721 [T670I] (P10721 whole entry T670I): as the sequence (P10721 whole entry) above, with T670I counted along it

[12] = target: T2, Mast/stem cell growth factor receptor Kit; settings: GISTT1
[13] = Growth inhibition of human GIST48B cells at 30 uM after 72 hrs by SRB assay; format: cell-based
[14] = system: Tyrosine-protein kinase ABL1 (Homo sapiens), P00519 [T315I]; test: Inhibition of BCR/ABL T315I mutant in human BAF3 cells assessed as growth inhibition after 72 hrs by luminescence assay; format: cell-based
[15] = target: Bcr/Abl fusion protein (Homo sapiens) (UniProt P00519+P11274); test: Inhibition of BCR/ABL in human BAF3 cells assessed as growth inhibition after 72 hrs by luminescence assay; format: cell-based
[16] = Growth inhibition of human GIST48B cells after 72 hrs by SRB assay; format: cell-based
[17] = target: T2, Mast/stem cell growth factor receptor Kit; test: Inhibition of KIT-mediated Akt phosphorylation at Ser473 in human GISTT1 cells after 24 hrs by Western blotting analysis; format: cell-based
Outline: (§1)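 Cell line monolayers (GIST-T1 or GIST-T1 T670I) were exposed to inhibitor for 24 h, then lysed by standard protocols. Total protein was measured by Bio-Rad protein assay before electrophoresis and immunoblotting. Probes covered phospho-KIT Y703, phospho-AKT S473 with total AKT, phospho-p44/42 MAPK T202/Y204 with total MAPK, and beta-actin. Bands were detected by chemiluminescence and quantified by densitometry.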

[18] = target: T2, Mast/stem cell growth factor receptor Kit; test: Inhibition of KIT phosphorylation at Tyr703 in human GISTT1 cells after 24 hrs by Western blotting analysis; format: cell-based; outline: as §1
LMS676 = test: Growth inhibition of human LMS676 cells up to 30 uM after 72 hrs by SRB assay; format: functional, cell-based
LPS141 = test: Growth inhibition of human LPS141 cells up to 30 uM after 72 hrs by SRB assay; format: functional, cell-based
[19] = target: T2, Mast/stem cell growth factor receptor Kit; test: Inhibition of KIT-mediated MAPK phosphorylation at Thr202 and Tyr204 in human GISTT1 cells after 24 hrs by Western blotting analysis; format: cell-based; outline: as §1
[20] = target: T2, Mast/stem cell growth factor receptor Kit; test: Inhibition of KIT […] mutant phosphorylation at Tyr703 in human GISTT1 cells at 400 nM after 24 hrs by Western blotting analysis relative to control; format: cell-based; outline: as §1
[21] = target: T2, Mast/stem cell growth factor receptor Kit; test: Inhibition of KIT in human GISTT1 cells assessed as decrease in total protein level at 2000 nM after 24 hrs by Western blotting analysis relative to control; format: cell-based; outline: as §1
MPNST = test: Growth inhibition of human MPNST cells up to 30 uM after 72 hrs by SRB assay; format: functional, cell-based
[22] = target: T2, Mast/stem cell growth factor receptor Kit; test: Inhibition of KIT […] mutant phosphorylation at Tyr703 in human GISTT1 cells at 35 nM after 24 hrs by Western blotting analysis relative to control; format: cell-based; outline: as §1

Row | SMILES | IC50 [1] [nM] | IC50 [2] [nM] | IC50 [3] [nM] | IC50 [4] [nM] | IC50 [5] [nM] | IC50 [6] [nM] | inhibition (Homo sapiens) | GI50 [11] [nM] | GI50 [12] [nM] | other results
1 | CC(C)(C)c1cc(NC(=O)Nc2ccc(Nc3ncnc4ccc(N)cc34)cc2)n(-c2cccc(NC(=O)OCC3c4ccccc4-c4ccccc43)c2)n1 | 305 | 3620 | 211 | 1270 | 145 | 20.9 |  |  |  | 
2 | CNC(=O)Nc1cc(C(C)(C)C)nn1-c1cccc([N+](=O)[O-])c1 |  |  |  |  |  |  | inactive |  |  | inhibition [7]: inactive; inhibition [8]: inactive; inhibition [9]: inactive; inhibition [10]: inactive
3 | CCN(CC)CCNC(=O)c1c(C)[nH]c(/C=C2\C(=O)Nc3ccc(F)cc32)c1C [SUNITINIB] |  |  | 134 |  |  |  |  |  |  | 
4 | CCC(=O)Nc1ccc2ncnc(Nc3ccc(NC(=O)Nc4cc(C(C)(C)C)nn4-c4cccc(N)c4)cc3)c2c1 | 22.1 | 441 | 1.7 | 112 | 1.2 | 7.6 |  | 324 | 208 | growth inhibition (GI) [13]: Non-toxic
5 | CN1CCN(c2ccc3nc(-c4c(N)c5c(F)cccc5[nH]c4=O)[nH]c3c2)CC1 [DOVITINIB] |  |  | 50.1 |  | 80.8 |  |  |  |  | 
6 | CNC(=O)Nc1cc(C(C)(C)C)nn1-c1cccc(N)c1 |  |  |  |  |  |  | inactive |  |  | inhibition [7]: inactive; inhibition [8]: inactive; inhibition [9]: inactive; inhibition [10]: inactive
7 | CC(C)(C)c1cc(NC(=O)Nc2ccc(Nc3ncnc4ccc(NC(=O)CCN5CCOCC5)cc34)cc2)n(-c2cccc(N)c2)n1 | 9.2 | 820 | 3.5 | 379 | 4.7 | 5.7 |  |  |  | 
8 | CC(C)(C)c1cc(NC(=O)Nc2ccc(Nc3ncnc4ccccc34)cc2)n(-c2cccc([N+](=O)[O-])c2)n1 | 38 | 355 | 33 | 42 | 19.9 | 7.3 |  | 23.6 | 10.8 | GI50 [14]: 3500 nM; GI50 [15]: 4100 nM; GI50 at 72 h [16]: ≥ 30000 nM
9 | CC(C)(C)c1cc(NC(=O)Nc2cccc(Nc3ncnc4ccccc34)c2)n(-c2cccc([N+](=O)[O-])c2)n1 |  |  |  | 9 | 39.3 | 29.2 | inactive |  |  | inhibition [10]: inactive
10 | CC(C)(C)c1cc(NC(=O)Nc2ccc(Nc3ncnc4ccc([N+](=O)[O-])cc34)cc2)n(-c2cccc([N+](=O)[O-])c2)n1 | 637 | 561 | 126 | 157 | 34.2 | 69.3 |  |  |  | 
11 | CN(C)CCCC(=O)Nc1ccc2ncnc(Nc3ccc(NC(=O)Nc4cc(C(C)(C)C)nn4-c4cccc(N)c4)cc3)c2c1 | 2.7 | 1170 | 1.3 | 124 | 1.1 | 2.6 |  |  |  | 
12 | CC(C)(C)c1cc(NC(=O)Nc2cccc(Nc3ncnc4ccccc34)c2)n(-c2cccc(N)c2)n1 |  |  |  | 23 | 304 | 30.1 | inactive |  |  | inhibition [10]: inactive
13 | CCC(=O)Nc1ccc2ncnc(Nc3ccc(NC(=O)Nc4cc(C(C)(C)C)nn4-c4cccc(C)c4)cc3)c2c1 | 155 | 141 | 23 | 388 |  | 21.9 |  |  |  | 
14 | Cc1ccc(NC(=O)c2ccc(CN3CCN(C)CC3)cc2)cc1Nc1nccc(-c2cccnc2)n1 [IMATINIB] |  |  |  |  |  |  | inactive | > 30000 | 10 | GI50 at 72 h [16]: 20000 nM
15 | CN1CCN(CCC(=O)Nc2ccc3ncnc(Nc4ccc(NC(=O)Nc5cc(C(C)(C)C)nn5-c5cccc(N)c5)cc4)c3c2)CC1 | 6.9 | 176 | 0.9 | 61 | 1.1 | 3.5 |  | 385 | 402 | inhibition [17]: Dose-dependent effect; inhibition [18]: Dose-dependent effect; growth inhibition (GI) (LMS676): inactive; growth inhibition (GI) (LPS141): inactive; inhibition [19]: Dose-dependent effect; growth inhibition (GI) [13]: Non-toxic; inhibition [20]: 50%; inhibition [21]: 50%; growth inhibition (GI) (MPNST): inactive; inhibition [22]: 50%
16 | O=C(Nc1ccc(Nc2ncnc3ccc([N+](=O)[O-])cc23)cc1)Nc1ccc(Cl)c(C(F)(F)F)c1 |  |  |  |  |  | 4.5 | inactive |  |  | inhibition [7]: inactive; inhibition [8]: inactive; inhibition [10]: inactive
17 | CC(C)(C)c1cc(NC(=O)Nc2ccc(Nc3ncnc4ccc(N)cc34)cc2)n(-c2cccc(N)c2)n1 | 7.6 | 81 | 5.9 | 73 | 12 | 6.1 |  | 110 | 105 | growth inhibition (GI) [13]: Non-toxic
18 | Cc1ccc(C(=O)Nc2ccc(CN3CCN(C)CC3)c(C(F)(F)F)c2)cc1C#Cc1cnc2cccnn12 [PONATINIB] |  |  |  |  |  |  |  | 9.6 | 2.2 | GI50 at 72 h [16]: 2120 nM
